Hits are enriched below; roughly 2.1% of the tested compounds scored in any of these assays.
VIM-2 inhibitor – blocks Pseudomonas aeruginosa VIM-2 metallo-beta-lactamase | purified VIM-2, nitrocefin hydrolysis, epi-absorbance fluorescence | inhibition, % at 5.6 µM | 0.89% of 290,000 active;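 active = inhibition above the mean of all tested compounds plus 3 SD, cutoff set per screening run, cut at about 7.5% in these data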;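 also: red hydrolysis product quenches plate fluorescence so inhibitors raise well fluorescence; 0% = enzyme with DMSO and 100% = DMSO without enzyme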
PKA-R1A act – activators of PKA-R1A complex; PKA-R1A dissociation, Cy5-IP20 fluorescence polarization; scaled: DMSO 0%, 113 µM cGMP 100%; 0.083% of 340,000 active; activation, % at 11.4 µM; AID 504707; P00514+P68181;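 active = percent activation above the mean of all tested compounds plus 3 SD, cut at about 19% in these data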;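 also: higher means more PKAc released from R1A so a rise in polarization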
MsrA act – activators of bovine methionine sulfoxide reductase A. purified bovine MsrA, absorbance read-out. 0.3% of 360,000 active. activation, % at 10.6 µM; in the data active = activation above about 7.5%;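 also: 0% = vehicle and 100% = reference activator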
IMP-1 inh-1 – inhibitors of Pseudomonas aeruginosa IMP-1 metallo-beta-lactamase | purified IMP-1, nitrocefin hydrolysis, epi-absorbance fluorescence | 0.45% of 290,000 active | inhibition, % at 5.6 µM;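 active = inhibition above the mean plus 3 SD of all compounds in the same screening run, cut at about 4.5% in these data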;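 also: 0% = IMP-1 with DMSO and 100% = DMSO wells lacking enzyme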
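Test system: recombinant IMP-1 enzyme, purified / Medium: HEPES buffer pH 7.1 with ZnSO4 and Brij 35 / Doses: single dose, 5.6 µM / Times: 25 °C, 15 min preincubation, 25 min reaction / Detection: Epi-absorbance via hydrolysed-nitrocefin quenching of white-plate fluorescence, 480/530 nm, EDTA stop / Evaluation: percent inhibition from optical density relative to buffer-blank wells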
MsrA inhibitor – inhibitors of bovine MsrA; inhibition, % at 15.5 µM; 0.75% of 360,000 active; AID 651718; purified bovine MsrA, absorbance read-out; in the data active = inhibition above about 4.5%;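 also: 0% = vehicle wells with enzyme and 100% = reference inhibitor wells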
PKA-R2B activ – activators of human PKA-R2B complex; 0.079% of 340,000 active; P22694+P31323; PKA-R2B holoenzyme dissociation, Cy5-IP20 fluorescence polarization; R2B truncated from residue 108, S112A mutant; 0% DMSO only, 100% 113 µM cGMP; activation, % at 11.4 µM;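 active = activation above a cutoff set at the mean over all compounds plus 3 SD, cut at about 18% in these data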;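 also: higher means more holoenzyme dissociation and a rise in polarization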
IMP-1 inh-2 – selectivity counter-screen for VIM-2 inhibitors: IMP-1 metallo-beta-lactamase inhibitors. shares compounds with VIM-2 inhibitor. purified IMP-1, nitrocefin hydrolysis, epi-absorbance fluorescence. inhibition, % at 5.6 µM. 1,300 tested, under 10 active. AID 1856; call rule not given here;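 also: 0% = enzyme with vehicle and 100% = vehicle without enzyme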
VIM-2 FRET inh – inhibits VIM-2 in FRET assay to exclude epi-absorbance artifacts; shares compounds with VIM-2 inhibitor; purified VIM-2, CCF2 FRET substrate hydrolysis; inhibition, % at 5.6 µM; 23% of 1,300 active; AID 1857;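 active = inhibition above the mean of all tested compounds plus 3 SD, cut at about 19% in these data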;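 also: 0% = VIM-2 plus DMSO and 100% = no enzyme wells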
TEM-1 counter – TEM-1 inhibition, counter-screen for VIM-2 inhibitors; shares compounds with VIM-2 inhibitor; 3% of 1,300 active; Purified TEM-1, nitrocefin hydrolysis, epi-absorbance fluorescence; AID 1866; inhibition, % at 5.6 µM;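 active = inhibition above that campaign's mean inhibition plus 3 SD, cut at about 0.46% in these data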;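 also: 0% = TEM-1 with DMSO and 100% = TEM-1 with 100 µM potassium clavulanate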
Target sequence (P62593 whole entry, looked up): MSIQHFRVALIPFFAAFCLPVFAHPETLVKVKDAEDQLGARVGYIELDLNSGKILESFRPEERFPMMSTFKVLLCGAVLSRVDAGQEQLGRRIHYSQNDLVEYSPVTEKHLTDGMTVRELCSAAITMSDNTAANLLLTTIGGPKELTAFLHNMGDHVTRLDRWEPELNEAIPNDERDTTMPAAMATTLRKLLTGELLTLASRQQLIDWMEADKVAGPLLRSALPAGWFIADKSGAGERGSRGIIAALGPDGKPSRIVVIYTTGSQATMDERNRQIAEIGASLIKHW
VIM-2 confirm 2 – confirmation of P. aeruginosa VIM-2 metallo-beta-lactamase inhibitors; shares compounds with VIM-2 inhibitor; purified VIM-2, nitrocefin hydrolysis, epi-absorbance; inhibition, % at 5.6 µM; 96% of 1,300 active;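 active = inhibition of the VIM-2 beta-lactamase enzyme above about 11% from the earlier first-round screen, limit read from the data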;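 also: 0% = VIM-2 with DMSO and 100% = buffer wells without enzyme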
Starred values were filed as active, the others as inactive; . = no result shown.

SMILES	VIM-2 inhibitor	PKA-R1A act	MsrA act	IMP-1 inh-1	MsrA inhibitor	PKA-R2B activ	IMP-1 inh-2	VIM-2 FRET inh	TEM-1 counter	VIM-2 confirm 2
COc1cc(Nc2cc(C)nc3nc(C)nn23)cc(OC)c1OC	13*	-2	-2	-2	0	-3	-3	-2	-6	33*
N#Cc1c(Cl)nc(N/N=C/c2ccccc2)c(Cl)c1Cl	-4	2	-1	-4	2	-1	.	.	.	.
CCn1c(SCC(=O)N2CCN(C)CC2)nc2c1c(=O)n(C)c(=O)n2C	55*	1	-3	-2	-1	2	-4	-4	-5	63*
CCN(CC)c1ccc(C2=NNC(=O)CC2C)cc1[N+](=O)[O-] (stereo unspecified)	0	-7	3	-3	3	-5	.	.	.	.
Cn1cc(CN2CCC(C(=O)NC(c3ccc(F)cc3)c3ccc4ccccc4n3)CC2)c2ccccc21 (stereo unspecified)	.	.	2	.	-3	.	.	.	.	.
COc1ccc(-c2ccc3nnc(SCC(N)=O)n3n2)cc1	0	4	-2	-3	1	-7	.	.	.	.
Cc1c(OCC(=O)N2CCC(C(N)=O)CC2)ccc2c3c(c(=O)oc12)CCCC3	12*	-6	-2	-1	0	-5	-3	-3	-15	19*
O=C(Cn1[nH]c(=O)c2ccccc2c1=O)NC1CCN(Cc2ccccc2)CC1	20*	3	-1	-3	0	0	-3	-4	-4	36*
Cc1ccc(-c2n[nH]c(=S)n2-c2ccccc2)cc1	13*	-3	3	-3	1	6	-4	35*	-8	23*
O=C(c1ccccc1)N(CCO)Cc1cc2cc3c(cc2[nH]c1=O)OCCO3	-2	7	-4	-3	1	-6	.	.	.	.
COc1ccc(C(=O)Nc2ccc(N3CCN(C)CC3)cc2)cc1[N+](=O)[O-]	34*	-8	-4	-4	0	-9	-3	-1	-7	60*
CCc1ccc2nc3nc(C)cc(C)c3c(N)c2c1	23*	-2	0	-2	1	-10	-1	-8	-3	41*
CSc1nc2ncnc(N)c2[nH]1	-1	.	-2	-3	-1	.	.	.	.	.
CCN(CC)C(=O)c1csc([C@@H]2O[C@H](CO)[C@H](O)[C@H](O)[C@H]2O)n1	.	.	-4	.	1	.	.	.	.	.
Cn1c(SCC(=O)O)nc2sc3c(c2c1=O)CCC3	14*	-2	-3	-2	2	-9	-4	30*	-6	22*
c1ccc(CN2CCN(CCCNc3ccc4nnc(-c5ccccc5)n4n3)CC2)cc1	62*	-7	-1	-2	.	-9	0	4	0.8*	76*
O=C(/C=C/c1ccco1)NCC(=O)N/N=C/c1ccc(Cl)cc1	1	2	-11	-2	1	6	.	.	.	.
COc1ccc(Nc2cc(C)nc3nc(C)nn23)cc1Cl	19*	8	-1	-2	0	1	-3	-3	-4	29*
CC(C)c1nc(NCc2ccccc2)c(C#N)c2c1CCCC2	-2	-7	-2	-2	1	8	.	.	.	.
O=[N+]([O-])c1cc(CN2CCOCC2)c2cccnc2c1O	46*	.	.	-2	.	.	-4	4	-7	49*
CCc1cc2c(CN3CCN(CCO)CC3)cc(=O)oc2cc1O	18*	8	1	-3	2	6	-3	-19	-7	25*
